Screens (PubChem BioAssay)
LMPTP block: LMPTP (human) inhibition; P24666; recombinant LMPTP-A, OMFP fluorogenic substrate, fluorescence intensity; inhibition, % at 20 µM; 0.22% of 360,000 active;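 active means compounds that cut the enzyme signal by at least half of the control window in the single-dose screen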;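 further: plate controls were DMSO wells with enzyme plus substrate for no effect and substrate without enzyme for full effect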
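Test system: LMPTP-A phosphatase enzyme; input: 0.625 nM LMPTP-A final; reagent: OMFP substrate, 400 µM final; compound dosing: 20 µM single dose, 3% DMSO; incubation: 50 min dark incubation at room temperature; measured by: endpoint fluorescence intensity from OMFP dephosphorylation; measure: % inhibition relative to no-enzyme and uninhibited control wells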
Scp-1 inhibitor: Scp-1 (human) phosphatase inhibition; Recombinant Scp1, phosphopeptide, malachite green phosphate absorbance; inhibition, % at 20 µM; 0.88% of 340,000 active; Q9GZU7;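 active means inhibition above about 50% at 20 µM, limit read from the data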;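 further: plate controls were DMSO wells with enzyme for no effect and wells lacking enzyme for full effect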
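Test system – truncated SCP-1 phosphatase (76-261aa) · Reagent – Phosphorylated 17-residue peptide substrate · Incubation – 45 min room-temperature reaction, 5 min colour, 30 min stabiliser · Detection – colorimetric phosphate reagent with accelerator and stabiliser, absorbance at 630 nm · Measure – % inhibition at 20 µM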
NadD inh: inhibitors of Staphylococcus aureus NadD; 0.78% of 360,000 active; purified NadD enzyme, colorimetric absorbance read-out; inhibition, % at 20 µM; in the data active means inhibition above about 26%
STEP inh: blocks human striatal-enriched tyrosine phosphatase; P54829; recombinant STEP, OMFP fluorogenic substrate, fluorescence; inhibition, % at 20 µM; 0.25% of 360,000 active;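 active means inhibition at 20 µM, scaled per plate between control wells, above about 37%, limit read from the data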;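 further: 0% = DMSO with enzyme and substrate and 100% = substrate only without enzyme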
Target sequence (P54829 whole entry, looked up): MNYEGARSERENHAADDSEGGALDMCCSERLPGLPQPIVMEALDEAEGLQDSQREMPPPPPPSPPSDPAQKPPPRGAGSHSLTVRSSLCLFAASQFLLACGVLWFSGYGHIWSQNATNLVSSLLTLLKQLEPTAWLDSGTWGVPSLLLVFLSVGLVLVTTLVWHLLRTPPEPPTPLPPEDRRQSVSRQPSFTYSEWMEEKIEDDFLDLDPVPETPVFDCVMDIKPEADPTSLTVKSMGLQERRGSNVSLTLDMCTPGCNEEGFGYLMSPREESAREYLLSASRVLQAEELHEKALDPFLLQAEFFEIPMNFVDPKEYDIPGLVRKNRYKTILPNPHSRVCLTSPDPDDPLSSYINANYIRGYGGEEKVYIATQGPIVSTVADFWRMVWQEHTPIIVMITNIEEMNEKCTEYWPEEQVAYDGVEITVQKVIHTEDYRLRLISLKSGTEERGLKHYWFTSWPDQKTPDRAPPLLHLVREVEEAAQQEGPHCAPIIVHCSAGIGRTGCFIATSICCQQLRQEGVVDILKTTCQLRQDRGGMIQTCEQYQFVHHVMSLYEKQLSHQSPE
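Measure: Control-normalized % inhibition with plate pattern correction | Test system: STEP phosphatase, cell-free reaction | Medium: pH 6.0 Bis-Tris with DTT and Tween 20 | Technique: Fluorescence, 480/540 nm | Times: Reaction 20 min, ambient temperature | Doses: Single compound dose of 20 µM, 1% DMSO final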
rCAG binder: molecules binding r(CAG) RNA repeats. r(CAG) RNA repeat, TO-PRO-1 dye displacement fluorescence. inhibition, % at 3 µM. 1.3% of 370,000 active;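 active means inhibition above the plate cutoff, the mean of all test compounds on that plate plus 3 SD, cut at about 35% in these data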;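 further: 0% = DMSO alone and 100% = 100 µM mitoxantrone as full dye displacement; higher means more dye released from RNA so lower well fluorescence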
NadD conf: NadD (S. aureus) inhibition, single concentration confirmation; shares compounds with NadD inh; purified S. aureus NadD, colorimetric enzyme assay; inhibition, % at 20 µM; 13% of 2,000 active; in the data active means inhibition mostly above about 42%, no sharp cut-off; inactive means mostly below about 42%
Active calls of the source: *. This is a sample that favours compounds with a hit; in the whole collection about 2.6% have one here.

O=C(NCCc1ccccc1)c1ccc(-c2ccc(F)cc2)o1 was read as LMPTP block 1, Scp-1 inhibitor 26, NadD inh -7, STEP inh -2 and rCAG binder -3.
Screening COC(=O)[C@]12C[C@H](CC(=O)NCCCCc3ccccc3)C(=O)N(Cc3cccc4ccccc34)C1=C[C@H](C(C)(C)C)O[C@@H]2C returned rCAG binder 3.
`CCOC(=O)c1c(NC(=O)Cn2nc(C(=O)O)c3ccccc3c2=O)sc2c1CCC(C)C2` (stereo not drawn) gave LMPTP block 0, Scp-1 inhibitor 9, NadD inh 33*, STEP inh 4, rCAG binder 10 and NadD conf 12.
`COc1ccc(/C=N/NC(=O)c2nc(Cl)c(Cl)c(N)c2Cl)cc1COc1ccc(F)cc1F` gave LMPTP block 3, Scp-1 inhibitor 13, NadD inh 53*, STEP inh 3, rCAG binder 6 and NadD conf 4.
Screening C[C@H]1CN([C@@H](C)CO)C(=O)c2cccc(NS(=O)(=O)c3ccc(F)cc3)c2O[C@H]1CN(C)Cc1ccc(Cl)c(Cl)c1 returned LMPTP block -1, Scp-1 inhibitor 1, NadD inh -3, STEP inh -1 and rCAG binder 2.
CC[C@]12c3[nH]c4cc(-c5ccco5)ccc4c3CCN1C(=O)[C@@H](CC(=O)NCCC1=CCCCC1)C[C@@H]2C(=O)N1CCN(C(=O)c2ccco2)CC1 was read as LMPTP block 13, Scp-1 inhibitor 7, NadD inh 33*, STEP inh 2 and NadD conf 11.
For CCn1cc(C(=O)NCC(C)C)c(=O)c2cc(F)c(N3CCN(C(=O)c4ccco4)CC3)cc21 the results were LMPTP block 1, Scp-1 inhibitor 2, NadD inh 2, STEP inh -2 and rCAG binder 1.
For CC(C)=CCC/C(C)=C/CNC(=O)C[C@H]1C[C@H](C(=O)N2CCOCC2)[C@@]2(CCC3CCCC3)c3[nH]c4cc(-c5ccco5)ccc4c3CCN2C1=O the results were LMPTP block 2, Scp-1 inhibitor 4, NadD inh 46*, STEP inh 2, rCAG binder 20 and NadD conf 12.
COc1ccc(-c2nnc(Nc3nc4c(OC)cccc4s3)o2)cc1 was read as LMPTP block 12, Scp-1 inhibitor 23, NadD inh 31*, STEP inh 0, rCAG binder 27 and NadD conf 48.
`O=C(N[C@H](C(=O)N1CCC[C@H]1C(=O)NC1CCCC1)c1ccccc1)C1CCCC1` gave rCAG binder -1.
For CCCCCCCCNS(=O)(=O)CC1NCc2ccccc21 (stereo not drawn) the results were rCAG binder 5.
`Cc1ccc(/C=C2\SC(=S)N(C3CCS(=O)(=O)C3)C2=O)o1` (stereo not drawn) gave LMPTP block 2, Scp-1 inhibitor 1, NadD inh 10, STEP inh 2 and rCAG binder 24.
CCCCCCCCN1C(=O)[C@@H](CC(=O)NCCCN2CCCC2=O)C[C@@]2(C(=O)OC)C1=C[C@H](COCc1ccccc1)O[C@@H]2C was read as rCAG binder 4.
`O=C(CSCc1ccc(Cl)cc1)N/N=C/c1ccc(OCC(=O)Nc2ccccc2)cc1` gave LMPTP block 0, Scp-1 inhibitor 3, NadD inh 5, STEP inh 5 and rCAG binder 6.
`c1ccn(-c2ccc(-c3noc(CCc4ccncc4)n3)cc2)c1` gave rCAG binder 3.
Screening COc1ccc(C(=O)Nc2nc3c(s2)Cc2cc(OC)ccc2-3)cc1 returned LMPTP block 4, Scp-1 inhibitor 11, NadD inh 38*, STEP inh 10, rCAG binder 19 and NadD conf 9.
`CCCCNC(=O)C[C@@H]1C(=O)N(CCc2ccc(Cl)cc2)C2=CCCCC[C@]21C(=O)OC` gave rCAG binder 4.
Screening CCOc1ccc(-c2cc(C(=O)Nc3ccc4c(c3)OCCO4)c3ccccc3n2)cc1 returned LMPTP block 4, Scp-1 inhibitor 15, NadD inh 33*, STEP inh 2, rCAG binder 9 and NadD conf 15.
CC1(C)CC(=O)C(C(c2ccc(F)cc2)C2C(=O)CC(C)(C)CC2=O)C(=O)C1 was read as LMPTP block -1, Scp-1 inhibitor -6, NadD inh 1, STEP inh -1 and rCAG binder 0.
Screening COc1ccc2nc3sc(C(=O)N4CCN(C)CC4)cc3cc2c1 returned LMPTP block 2, Scp-1 inhibitor -14, NadD inh -2, STEP inh 2 and rCAG binder -3.
Cc1csc(NC(=O)c2ccc(COc3ccc(Cl)c(Cl)c3)o2)n1 was read as rCAG binder 5.
For NC(N)=NS(=O)(=O)c1ccc(NC(=S)NC(=O)c2sc3ccccc3c2Cl)cc1 the results were LMPTP block 6, Scp-1 inhibitor -2, NadD inh 43*, STEP inh -2, rCAG binder 25 and NadD conf 5.
Cc1cccc(NC(=O)CSc2cc(C)c(C#N)c3nc4ccccc4n23)c1 was read as LMPTP block 2, Scp-1 inhibitor 0, NadD inh 43*, STEP inh 3, rCAG binder 15 and NadD conf 2.
`COc1ncc(-c2ccc(N3C(c4ccsc4)=Cc4ccc(F)cc4C3CC(=O)c3ccco3)cc2)cn1` (stereo not drawn) gave LMPTP block 1, NadD inh 35*, rCAG binder 13 and NadD conf 10.
Screening CCOC(=O)c1cc(-c2ccco2)nc2c1c(C)nn2-c1ccccc1 returned LMPTP block 2, Scp-1 inhibitor -5, NadD inh 33*, STEP inh 2, rCAG binder 19 and NadD conf 8.
`NS(=O)(=O)c1cccnc1Nc1ccc(Cl)c(Cl)c1` gave LMPTP block 1, Scp-1 inhibitor -6, NadD inh 5, STEP inh -1 and rCAG binder 1.
`CNc1cc(C)c(C#N)c2nc3ccccc3n12` gave LMPTP block 1, Scp-1 inhibitor -2, NadD inh 2, STEP inh -1 and rCAG binder 2.
CC1=CC(c2ccccc2)n2nc(NS(=O)(=O)c3ccc(C)cc3)nc2N1 (stereo not drawn) was read as LMPTP block 0, Scp-1 inhibitor -3, NadD inh 2, STEP inh 0 and rCAG binder 13.
Cc1ccc(C)c(NC(=O)C2CCCN2S(=O)(=O)c2cccc3cccnc23)c1 (stereo not drawn) was read as rCAG binder 1.
For CSc1nc(NCCN(C)C)c2sc3nc(-c4ccco4)c4c(c3c2n1)CCC4 the results were LMPTP block -7, Scp-1 inhibitor -4, NadD inh -4, STEP inh 1 and rCAG binder 7.
